Test results published in ChEMBL document CHEMBL4411336, “2-Aminothiazole Derivatives as Selective Allosteric Modulators of the Protein Kinase CK2. 2. Structure-Based Optimization and Investigation of Effects Specific to the Allosteric Mode of Action” (J Med Chem, 2019).
Values belong to the compound of their own block, whether it stands above or below them. Calls of active or inactive are those of the source. The rule behind the calls is not given here.

How the values were obtained:
786-0 [1] = test: Growth inhibition of human 786-0 cells at 25 uM after 24 hrs by MTT assay relative to control; assay type: functional; conditions: 786-0, 24 h, read-out: GI
[2] = target: T1, Casein kinase II subunit alpha (Homo sapiens, UniProt P68400); test: Inhibition of recombinant human GST-tagged CK2alpha in presence of ATP by radiometric kinase assay
Target sequence in this assay (P68400 whole entry): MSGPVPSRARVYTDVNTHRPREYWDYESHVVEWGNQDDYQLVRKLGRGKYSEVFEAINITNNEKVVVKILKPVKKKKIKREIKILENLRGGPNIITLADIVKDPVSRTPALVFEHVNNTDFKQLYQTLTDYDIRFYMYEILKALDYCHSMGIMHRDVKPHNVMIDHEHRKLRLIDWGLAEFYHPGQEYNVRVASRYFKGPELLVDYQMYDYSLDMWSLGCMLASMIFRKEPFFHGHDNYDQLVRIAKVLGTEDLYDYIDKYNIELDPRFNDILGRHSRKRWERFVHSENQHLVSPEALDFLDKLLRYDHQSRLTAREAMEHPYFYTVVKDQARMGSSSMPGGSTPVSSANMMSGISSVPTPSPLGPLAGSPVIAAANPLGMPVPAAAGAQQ

786-0 [3] = test: cells; conditions: Homo sapiens, 786-0, 24 h
786-0 [4] = test: Growth inhibition of human 786-0 cells after 24 hrs by MTT assay; assay type: functional; conditions: 786-0, 24 h
Summary of the method: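 786-O grown in RPMI 1640 with 10% FCS, pen/strep, 37 °C, 5% CO2; assays in medium with 0.1% or 0.5% serum. Cells seeded at 1 × 10^4/well, next day given fresh medium with inhibitor at various concentrations, DMSO (0.25%) control, 24 h. MTT 2 h at 37 °C, SDS/HCl solubilization 4 h, absorbance 570 nm. GI50 by linear interpolation on log[c] scale; at least two independent experiments.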

[5] = Growth inhibition of human MCF10A cells after 24 hrs by MTT assay; assay type: cell-based, MCF-10A
PC-3 = test: Growth inhibition of human PC3 cells after 24 hrs by MTT assay; assay type: functional; conditions: PC-3, 24 h
786-0 [6] = test: cells; conditions: Homo sapiens, 786-0, 24 h; remark: listed apart in the source
NCI-H1299 = test: Growth inhibition of human H1299 cells after 24 hrs by MTT assay; assay type: functional; conditions: NCI-H1299, 24 h
[7] = target: Cyclin-dependent kinase 1/cyclin B1 (Homo sapiens) (UniProt P06493+P14635); conditions: 5 uM
[8] = target: Aurora kinase B (Homo sapiens) (UniProt Q96GD4); test: Inhibition of recombinant full length human His-tagged AURKB expressed in baculovirus expression system assessed as reduction in enzyme activity at 5 uM in presence of ATP relative to control
[9] = target: Dual specificity protein kinase CLK1 (Homo sapiens) (UniProt P49759); conditions: 5 uM
[10] = target: Casein kinase I isoform gamma-1 (Homo sapiens) (UniProt Q9HCP0); test: Inhibition of recombinant full length human GST-tagged CK1gamma1 expressed in baculovirus expression system assessed as reduction in enzyme activity at 5 uM in presence of ATP relative to control
[11] = target: Serine/threonine-protein kinase pim-1 (Homo sapiens) (UniProt P11309); test: Inhibition of recombinant full length human His-tagged PIM1 expressed in baculovirus expression system assessed as reduction in enzyme activity at 5 uM in presence of ATP relative to control
[12] = target: Dual specificity protein kinase CLK2 (Homo sapiens) (UniProt P49760); conditions: 5 uM
DU-145 = test: Growth inhibition of human DU145 cells after 24 hrs by MTT assay; assay type: functional; conditions: DU-145, 24 h
[13] = target: Receptor tyrosine-protein kinase erbB-2 (Homo sapiens) (UniProt P04626); test: Inhibition of human His-tagged ERBB2 expressed in baculovirus expression system assessed as reduction in enzyme activity at 5 uM in presence of ATP relative to control; set-up: scale not given: the % may be the effect or the level left
U138-MG = test: Growth inhibition of human U138MG cells after 24 hrs by MTT assay; assay type: functional
[14] = target: Tyrosine-protein kinase ABL1 (Homo sapiens) (UniProt P00519); conditions: 5 uM
[15] = target: Activin receptor type-1 (Homo sapiens) (UniProt Q04771); test: Inhibition of recombinant human catalytic GST-tagged ACVR1 expressed in baculovirus expression system assessed as reduction in enzyme activity at 5 uM in presence of ATP relative to control
[16] = target: Serine/threonine-protein kinase pim-1 (Homo sapiens) (UniProt P11309); test: Inhibition of human PIM1 assessed as reduction in enzyme activity at 5 uM in presence of ATP relative to control; set-up: scale not given: the % may be the effect or the level left
[17] = target: Serine/threonine-protein kinase Chk2 (Homo sapiens) (UniProt O96017); conditions: 5 uM
[18] = target: Glycogen synthase kinase-3 beta (Homo sapiens) (UniProt P49841); test: Inhibition of recombinant full length human His-tagged GSK3beta expressed in baculovirus expression system assessed as reduction in enzyme activity at 5 uM in presence of ATP relative to control
Homo sapiens = species on record: Homo sapiens; test: Inhibition of human PI3K assessed as reduction in enzyme activity at 5 uM in presence of ATP relative to control
[19] = target: Dual specificity protein kinase CLK4 (Homo sapiens) (UniProt Q9HAZ1); test: Inhibition of recombinant full length human GST-tagged CLK4 expressed in baculovirus expression system assessed as reduction in enzyme activity at 5 uM in presence of ATP relative to control
[20] = target: Epidermal growth factor receptor (Homo sapiens) (UniProt P00533); test: Inhibition of human EGFR assessed as reduction in enzyme activity at 5 uM in presence of ATP relative to control; set-up: scale not given: the % may be the effect or the level left
[21] = Growth inhibition of human RPTEC cells after 24 hrs by MTT assay; assay type: cell-based
[22] = target: T1, Casein kinase II subunit alpha; conditions: HeLa, 40 uM

Sequence of Serine/threonine-protein kinase pim-1 (Homo sapiens) (P11309 whole entry, looked up): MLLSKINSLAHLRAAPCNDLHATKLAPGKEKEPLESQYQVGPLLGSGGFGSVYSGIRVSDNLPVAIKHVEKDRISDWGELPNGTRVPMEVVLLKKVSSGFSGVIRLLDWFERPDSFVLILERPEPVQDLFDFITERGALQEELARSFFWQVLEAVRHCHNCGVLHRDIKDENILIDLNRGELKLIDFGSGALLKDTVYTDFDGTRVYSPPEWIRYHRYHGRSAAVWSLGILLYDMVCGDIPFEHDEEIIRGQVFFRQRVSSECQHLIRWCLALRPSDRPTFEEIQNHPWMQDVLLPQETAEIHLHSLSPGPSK
Sequence of Glycogen synthase kinase-3 beta (Homo sapiens) (P49841 whole entry, looked up): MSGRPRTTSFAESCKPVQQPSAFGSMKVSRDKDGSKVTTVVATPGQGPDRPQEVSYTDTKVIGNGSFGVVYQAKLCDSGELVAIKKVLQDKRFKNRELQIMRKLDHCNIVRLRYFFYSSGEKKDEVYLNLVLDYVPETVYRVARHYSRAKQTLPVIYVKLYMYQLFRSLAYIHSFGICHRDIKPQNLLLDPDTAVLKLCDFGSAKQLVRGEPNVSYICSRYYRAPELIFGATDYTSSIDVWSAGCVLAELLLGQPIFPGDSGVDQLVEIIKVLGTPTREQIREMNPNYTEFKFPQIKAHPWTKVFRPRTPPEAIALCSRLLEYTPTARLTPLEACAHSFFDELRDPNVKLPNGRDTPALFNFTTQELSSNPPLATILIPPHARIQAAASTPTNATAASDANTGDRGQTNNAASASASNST
Sequence of Dual specificity protein kinase CLK1 (Homo sapiens) (P49759 whole entry, looked up, canonical isoform): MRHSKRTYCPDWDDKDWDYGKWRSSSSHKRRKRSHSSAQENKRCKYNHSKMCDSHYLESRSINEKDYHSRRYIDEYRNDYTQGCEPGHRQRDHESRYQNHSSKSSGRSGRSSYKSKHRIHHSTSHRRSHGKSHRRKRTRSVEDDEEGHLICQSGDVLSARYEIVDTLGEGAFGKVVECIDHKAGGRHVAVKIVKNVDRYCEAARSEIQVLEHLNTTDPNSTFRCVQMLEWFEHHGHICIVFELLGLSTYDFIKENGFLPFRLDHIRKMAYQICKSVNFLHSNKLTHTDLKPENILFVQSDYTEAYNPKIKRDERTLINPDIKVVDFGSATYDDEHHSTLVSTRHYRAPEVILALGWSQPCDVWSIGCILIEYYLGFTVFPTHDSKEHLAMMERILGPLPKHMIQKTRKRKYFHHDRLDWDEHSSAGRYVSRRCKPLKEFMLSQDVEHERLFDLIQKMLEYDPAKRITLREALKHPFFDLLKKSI
Sequence of Activin receptor type-1 (Homo sapiens) (Q04771 whole entry): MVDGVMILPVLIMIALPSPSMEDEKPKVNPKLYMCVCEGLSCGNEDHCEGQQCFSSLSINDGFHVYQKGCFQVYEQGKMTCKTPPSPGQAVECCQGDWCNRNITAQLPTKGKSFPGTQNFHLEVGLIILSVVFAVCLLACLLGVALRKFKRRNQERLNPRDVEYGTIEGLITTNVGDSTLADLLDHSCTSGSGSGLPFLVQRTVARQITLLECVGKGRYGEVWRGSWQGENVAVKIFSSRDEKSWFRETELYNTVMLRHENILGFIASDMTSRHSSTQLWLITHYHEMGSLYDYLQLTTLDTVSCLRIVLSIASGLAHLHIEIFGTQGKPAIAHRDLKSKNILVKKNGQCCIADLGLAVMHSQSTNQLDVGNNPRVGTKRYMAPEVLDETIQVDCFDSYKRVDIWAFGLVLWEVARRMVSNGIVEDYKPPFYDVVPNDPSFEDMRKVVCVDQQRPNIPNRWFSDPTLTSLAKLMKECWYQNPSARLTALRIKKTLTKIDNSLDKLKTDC
Sequence of Casein kinase I isoform gamma-1 (Homo sapiens) (Q9HCP0 whole entry, looked up, canonical isoform): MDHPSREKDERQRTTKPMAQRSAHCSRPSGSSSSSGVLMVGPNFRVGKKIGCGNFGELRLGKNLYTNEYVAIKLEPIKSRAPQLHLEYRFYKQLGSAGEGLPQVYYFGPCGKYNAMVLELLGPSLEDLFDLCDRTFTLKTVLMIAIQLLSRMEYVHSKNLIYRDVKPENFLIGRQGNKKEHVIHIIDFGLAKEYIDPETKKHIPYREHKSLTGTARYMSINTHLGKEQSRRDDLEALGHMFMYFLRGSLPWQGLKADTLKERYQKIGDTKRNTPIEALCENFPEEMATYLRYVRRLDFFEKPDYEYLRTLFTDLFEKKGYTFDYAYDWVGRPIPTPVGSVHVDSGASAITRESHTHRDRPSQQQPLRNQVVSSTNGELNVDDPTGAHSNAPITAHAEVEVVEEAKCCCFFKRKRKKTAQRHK
Sequence of Dual specificity protein kinase CLK4 (Homo sapiens) (Q9HAZ1 whole entry, looked up): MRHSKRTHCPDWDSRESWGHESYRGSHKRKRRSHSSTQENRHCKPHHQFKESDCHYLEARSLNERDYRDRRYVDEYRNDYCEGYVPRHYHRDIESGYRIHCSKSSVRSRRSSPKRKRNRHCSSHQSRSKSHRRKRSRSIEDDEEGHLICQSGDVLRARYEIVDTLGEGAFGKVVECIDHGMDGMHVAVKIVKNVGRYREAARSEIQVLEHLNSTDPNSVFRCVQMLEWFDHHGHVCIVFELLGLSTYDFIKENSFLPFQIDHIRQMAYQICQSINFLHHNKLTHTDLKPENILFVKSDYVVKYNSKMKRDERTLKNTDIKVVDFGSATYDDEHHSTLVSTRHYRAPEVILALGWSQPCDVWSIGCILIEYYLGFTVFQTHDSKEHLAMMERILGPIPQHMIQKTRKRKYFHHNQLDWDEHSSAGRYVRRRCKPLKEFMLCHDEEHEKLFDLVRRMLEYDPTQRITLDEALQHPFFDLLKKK
Sequence of Tyrosine-protein kinase ABL1 (Homo sapiens) (P00519 whole entry): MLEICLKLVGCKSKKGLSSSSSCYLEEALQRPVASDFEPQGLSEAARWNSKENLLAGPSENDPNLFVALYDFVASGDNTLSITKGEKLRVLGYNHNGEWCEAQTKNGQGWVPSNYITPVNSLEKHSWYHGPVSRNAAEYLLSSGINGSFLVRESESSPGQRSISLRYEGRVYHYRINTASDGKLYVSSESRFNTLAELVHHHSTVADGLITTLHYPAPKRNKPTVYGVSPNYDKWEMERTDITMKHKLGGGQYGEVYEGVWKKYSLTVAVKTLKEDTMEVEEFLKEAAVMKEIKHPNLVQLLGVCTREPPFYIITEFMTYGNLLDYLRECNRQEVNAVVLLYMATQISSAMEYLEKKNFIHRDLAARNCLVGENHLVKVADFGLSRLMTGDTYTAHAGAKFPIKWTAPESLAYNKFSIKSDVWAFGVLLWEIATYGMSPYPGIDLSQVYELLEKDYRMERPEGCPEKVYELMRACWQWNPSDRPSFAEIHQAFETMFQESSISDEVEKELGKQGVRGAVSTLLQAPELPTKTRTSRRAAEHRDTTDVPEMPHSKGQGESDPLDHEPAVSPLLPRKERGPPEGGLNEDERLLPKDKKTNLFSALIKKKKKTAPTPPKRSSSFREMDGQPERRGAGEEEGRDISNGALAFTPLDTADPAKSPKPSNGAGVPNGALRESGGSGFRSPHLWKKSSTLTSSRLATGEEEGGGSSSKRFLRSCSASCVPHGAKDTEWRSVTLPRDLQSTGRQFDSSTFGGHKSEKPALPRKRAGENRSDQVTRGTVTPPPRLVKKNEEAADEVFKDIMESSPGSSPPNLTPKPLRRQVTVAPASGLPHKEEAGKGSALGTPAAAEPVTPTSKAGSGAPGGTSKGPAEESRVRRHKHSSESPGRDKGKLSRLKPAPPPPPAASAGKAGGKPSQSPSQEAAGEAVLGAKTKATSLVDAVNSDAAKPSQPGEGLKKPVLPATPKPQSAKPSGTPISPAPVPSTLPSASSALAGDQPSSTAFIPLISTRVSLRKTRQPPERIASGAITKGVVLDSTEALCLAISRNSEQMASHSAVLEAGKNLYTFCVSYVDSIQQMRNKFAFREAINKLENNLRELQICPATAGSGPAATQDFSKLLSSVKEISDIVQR
Sequence of Cyclin-dependent kinase 1/cyclin B1 (Homo sapiens) (P06493 whole entry, looked up): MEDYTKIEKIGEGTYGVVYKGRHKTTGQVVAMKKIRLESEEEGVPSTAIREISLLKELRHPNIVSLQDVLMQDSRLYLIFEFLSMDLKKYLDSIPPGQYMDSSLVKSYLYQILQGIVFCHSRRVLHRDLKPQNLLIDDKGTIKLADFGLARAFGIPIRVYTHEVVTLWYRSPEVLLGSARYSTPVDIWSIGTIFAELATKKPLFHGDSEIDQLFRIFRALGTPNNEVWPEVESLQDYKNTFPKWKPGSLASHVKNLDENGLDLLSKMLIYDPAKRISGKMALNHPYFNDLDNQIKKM
Sequence of Cyclin-dependent kinase 1/cyclin B1 (Homo sapiens) (P14635 whole entry, looked up): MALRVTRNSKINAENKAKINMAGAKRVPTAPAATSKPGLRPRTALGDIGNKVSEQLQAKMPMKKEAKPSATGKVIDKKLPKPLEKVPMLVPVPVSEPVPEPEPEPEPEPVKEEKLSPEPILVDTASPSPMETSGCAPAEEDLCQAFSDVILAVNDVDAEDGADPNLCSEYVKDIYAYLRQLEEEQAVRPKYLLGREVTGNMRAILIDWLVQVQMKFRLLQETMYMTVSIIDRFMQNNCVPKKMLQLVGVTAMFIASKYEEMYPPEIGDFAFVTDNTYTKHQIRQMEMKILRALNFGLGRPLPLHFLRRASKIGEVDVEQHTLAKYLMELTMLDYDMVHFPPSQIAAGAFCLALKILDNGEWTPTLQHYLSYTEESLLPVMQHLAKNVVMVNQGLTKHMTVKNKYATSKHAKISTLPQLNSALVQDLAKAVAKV

Compound: CS(=O)(=O)NC(=O)c1ccc(Nc2nc(-c3ccc4ccccc4c3)cs2)cc1
inhibition of growth at 25 µM (786-0 [1]): 23%

Compound: CC(=O)OCOC(=O)c1ccc(Nc2nc(-c3cccc([N+](=O)[O-])c3)cs2)cc1
inhibition of growth at 25 µM (786-0 [1]): 42%

Compound: O=C(O)Cc1ccc(Nc2nc(-c3cccc([N+](=O)[O-])c3)cs2)cc1
IC50 [2]: > 50 µM

Compound: Cc1ccc(S(=O)(=O)NC(=O)c2ccc(Nc3nc(-c4ccc5ccccc5c4)cs3)cc2)cc1
inhibition of growth at 25 µM (786-0 [1]): 87%

Compound: CC(=O)OCOC(=O)c1ccc(Nc2nc(-c3ccc4ccccc4c3)cs2)cc1
inhibition of growth at 25 µM (786-0 [1]): 45%

Compound: O=C(O)c1ccc(Nc2nc(-c3ccc(O)cc3O)cs2)cc1
IC50 [2]: 7 µM

Compound: CC(=O)OCOC(=O)c1ccc(Nc2nc(-c3ccsc3)cs2)cc1
inhibition of growth at 25 µM (786-0 [1]): 48%

Compound: CC(C)(C)c1csc(Nc2ccc(C(=O)O)cc2)n1
IC50 [2]: > 50 µM

Compound: O=[N+]([O-])c1cccc(-c2csc(Nc3ccccc3)n2)c1
IC50 [2]: > 25 µM

Compound: COC(=O)c1ccc(Nc2nc(-c3cccc([N+](=O)[O-])c3)cs2)cc1
IC50 [2]: > 25 µM

More lines, main results first:

IC50 [2]: > 50 µM
Compound: c1ccc(Nc2nc(-c3ccc4ccccc4c3)cs2)cc1

EC50 (786-0 [3]): 4.9 µM | GI50 (786-0 [4]): 5 µM | GI50 (PC-3): 7 µM | EC50 (786-0 [6]): 4.6 µM | GI50 (NCI-H1299): 9 µM | inhibition [7]: 20 to 30% | inhibition [8]: 62% | inhibition [9]: 20 to 30% | inhibition [10]: 32% | inhibition [11]: 60% | inhibition [12]: 20 to 30% | GI50 (DU-145): 20 µM | Activity [13]: 70% | inhibition [14]: 20 to 30% | inhibition [15]: 0% | Activity [16]: 60% | inhibition [17]: 20 to 30% | inhibition [18]: 41% | inhibition (Homo sapiens): 53% | inhibition [19]: 23% | Activity [20]: 21%
Compound: O=C(O)c1ccc(Nc2nc(-c3ccc4ccccc4c3)cs2)cc1O
GI50 at 24 h [5]: 10 µM | inhibition of growth at 25 µM (786-0 [1]): 87% | GI50 (U138-MG): 13 µM | GI50 at 24 h [21]: 27 µM

IC50 [2]: > 50 µM
Compound: N#Cc1ccc(Nc2nc(-c3ccc4ccccc4c3)cs2)cc1

GI50 (786-0 [4]): 25 µM | inhibition [22]: Active
Compound: O=C(O)c1ccc(Nc2nc(-c3cccc(Br)c3)cs2)cc1
